Measurements taken from ChEMBL document CHEMBL4152192, “Synthesis and anticancer activity evaluation of novel azacalix[2]arene[2]pyrimidines” (Eur J Med Chem, 2018).

Tests used:
A549 = assay: Antiproliferative activity against human A549 cells after 72 hrs by CCK-8 assay; type: functional, cell-based; details: A549, 72 h
Procedure, shortened: (§1)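 Cells seeded at 5 × 10³/well; A549, MCF7 and SH-SY5Y grown in DMEM, CNE and L-02 in RPMI-1640 (10% FBS, pen/strep, 37 °C, 5% CO₂). Compounds in DMSO, diluted in medium; 72 h exposure versus DMSO vehicle. CCK-8 absorbance read at 450 nm; viability taken as treated/control absorbance, IC₅₀ from curve fit. Triplicate wells, three independent experiments.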

MCF7 = assay: Antiproliferative activity against human MCF7 cells after 72 hrs by CCK-8 assay; type: functional, cell-based; details: MCF7, 72 h; procedure, shortened: as §1
L02 = assay: Antiproliferative activity against human L02 cells after 72 hrs by CCK-8 assay; type: cell-based; details: L02, 72 h; procedure, shortened: as §1
CNE = assay: Antiproliferative activity against human CNE cells after 72 hrs by CCK-8 assay; type: functional, cell-based; procedure, shortened: as §1
SH-SY5Y = assay: Antiproliferative activity against human SH-SY5Y cells after 72 hrs by CCK-8 assay; type: functional, cell-based; procedure, shortened: as §1

Row | SMILES | IC50 (A549) [µM] | IC50 (MCF7) [µM] | IC50 (SH-SY5Y) [µM] | IC50 (L02) [µM] | IC50 (CNE) [µM]
1 | COc1cnc2nc1Nc1cc(cc(N3CCCC3)c1)Nc1ncc(OC)c(n1)Nc1cc(cc(N3CCCC3)c1)N2 | 1.6 | 1.45 | 2.05 | 15.8 | 35.7
2 | Brc1cc2cc(c1)Nc1nccc(n1)Nc1cc(Br)cc(c1)Nc1nccc(n1)N2 | 6.55 | 9.24 | 2.96 | 47.9 | > 50
3 | COc1cnc2nc1Nc1cc(cc(N3CCOCC3)c1)Nc1ncc(OC)c(n1)Nc1cc(cc(N3CCOCC3)c1)N2 | > 50 | > 50 | > 50 | > 50 | > 50
4 | Cc1cnc2nc1Nc1cc(cc(N3CCOCC3)c1)Nc1ncc(C)c(n1)Nc1cc(cc(N3CCOCC3)c1)N2 | > 50 | > 50 | > 50 | > 50 | > 50
5 | Fc1cnc2nc1Nc1cccc(c1)Nc1ncc(F)c(n1)Nc1cccc(c1)N2 | > 50 | > 50 | > 50 | > 50 | > 50
6 | COc1cnc2nc1Nc1cccc(c1)Nc1ncc(OC)c(n1)Nc1cccc(c1)N2 | > 50 | > 50 | > 50 | > 50 | > 50

The next lines start with results.

Row | IC50 (A549) [µM] | IC50 (MCF7) [µM] | IC50 (SH-SY5Y) [µM] | SMILES | IC50 (L02) [µM] | IC50 (CNE) [µM]
7 | > 50 | > 50 | > 50 | COc1cnc2nc1Nc1cc(cc(C(F)(F)F)c1)Nc1ncc(OC)c(n1)Nc1cc(cc(C(F)(F)F)c1)N2 | > 50 | > 50
8 | > 50 | > 50 | > 50 | CCOC(=O)c1cc2cc(c1)Nc1nc(ncc1Cl)Nc1cc(cc(C(=O)OCC)c1)Nc1nc(ncc1Cl)N2 | > 50 | > 50
9 | > 50 | > 50 | > 50 | Cc1cnc2nc1Nc1cc(cc(C(F)(F)F)c1)Nc1ncc(C)c(n1)Nc1cc(cc(C(F)(F)F)c1)N2 | > 50 | > 50
10 | > 50 | > 50 | > 50 | Fc1cnc2nc1Nc1cc(cc(C(F)(F)F)c1)Nc1ncc(Cl)c(n1)Nc1cc(cc(C(F)(F)F)c1)N2 | > 50 | > 50
11 | > 50 | > 50 | > 50 | FC(F)(F)c1cc2cc(c1)Nc1nc(ncc1Cl)Nc1cc(cc(C(F)(F)F)c1)Nc1nc(ncc1Cl)N2 | > 50 | > 50
